For data set [1], the system named is Mast/stem cell growth factor receptor Kit (Homo sapiens), P10721 [K642E]. Kind of data set: Inhibition of KIT K642E mutant autophosphorylation (unknown origin) expressed in human GIST882 cells at < 3000 nM by ELISA. Format: cell-based. (An ELISA detects its analyte on a solid surface through an enzyme-linked reagent.)
In data set [2] the target is Bcr/Abl fusion protein (Homo sapiens) (UniProt P00519+P11274). Kind of data set: Inhibition of human BCR-ABL1 autophosphorylation expressed in mouse BA/F3 cells at < 3000 nM by ELISA. Format: cell-based. As to conditions: BaF3.
Sequence of Bcr/Abl fusion protein (Homo sapiens) (P00519 whole entry, looked up, the tested form may be a part): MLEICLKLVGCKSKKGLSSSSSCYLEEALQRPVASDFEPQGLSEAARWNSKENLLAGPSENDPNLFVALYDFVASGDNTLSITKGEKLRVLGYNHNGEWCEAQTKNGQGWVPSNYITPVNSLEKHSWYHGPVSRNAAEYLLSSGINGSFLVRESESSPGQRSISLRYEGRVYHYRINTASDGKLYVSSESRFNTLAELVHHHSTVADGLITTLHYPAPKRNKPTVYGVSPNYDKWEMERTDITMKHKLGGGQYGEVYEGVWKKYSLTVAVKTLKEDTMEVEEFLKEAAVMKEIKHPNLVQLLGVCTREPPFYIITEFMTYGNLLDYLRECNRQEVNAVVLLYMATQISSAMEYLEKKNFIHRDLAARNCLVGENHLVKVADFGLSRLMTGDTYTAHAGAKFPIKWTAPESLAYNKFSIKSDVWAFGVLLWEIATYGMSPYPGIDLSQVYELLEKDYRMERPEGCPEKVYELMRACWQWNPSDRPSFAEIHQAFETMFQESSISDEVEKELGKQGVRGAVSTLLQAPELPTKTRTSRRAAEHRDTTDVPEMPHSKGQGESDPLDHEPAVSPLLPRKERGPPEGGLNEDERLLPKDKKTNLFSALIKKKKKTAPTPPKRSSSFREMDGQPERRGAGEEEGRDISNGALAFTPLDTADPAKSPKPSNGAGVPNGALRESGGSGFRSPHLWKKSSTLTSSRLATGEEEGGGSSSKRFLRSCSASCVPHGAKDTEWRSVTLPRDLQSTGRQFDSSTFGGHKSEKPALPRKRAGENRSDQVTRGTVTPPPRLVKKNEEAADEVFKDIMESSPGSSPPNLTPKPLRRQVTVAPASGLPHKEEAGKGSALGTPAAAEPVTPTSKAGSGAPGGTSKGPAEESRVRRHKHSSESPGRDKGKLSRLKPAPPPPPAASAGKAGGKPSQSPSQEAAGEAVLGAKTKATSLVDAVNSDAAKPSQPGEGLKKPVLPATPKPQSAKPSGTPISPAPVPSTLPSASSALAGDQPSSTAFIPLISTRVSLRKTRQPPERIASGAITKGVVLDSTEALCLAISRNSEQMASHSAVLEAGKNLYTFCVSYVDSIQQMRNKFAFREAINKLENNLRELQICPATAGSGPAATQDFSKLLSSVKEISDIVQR
Sequence of Bcr/Abl fusion protein (Homo sapiens) (P11274 whole entry, looked up, the tested form may be a part): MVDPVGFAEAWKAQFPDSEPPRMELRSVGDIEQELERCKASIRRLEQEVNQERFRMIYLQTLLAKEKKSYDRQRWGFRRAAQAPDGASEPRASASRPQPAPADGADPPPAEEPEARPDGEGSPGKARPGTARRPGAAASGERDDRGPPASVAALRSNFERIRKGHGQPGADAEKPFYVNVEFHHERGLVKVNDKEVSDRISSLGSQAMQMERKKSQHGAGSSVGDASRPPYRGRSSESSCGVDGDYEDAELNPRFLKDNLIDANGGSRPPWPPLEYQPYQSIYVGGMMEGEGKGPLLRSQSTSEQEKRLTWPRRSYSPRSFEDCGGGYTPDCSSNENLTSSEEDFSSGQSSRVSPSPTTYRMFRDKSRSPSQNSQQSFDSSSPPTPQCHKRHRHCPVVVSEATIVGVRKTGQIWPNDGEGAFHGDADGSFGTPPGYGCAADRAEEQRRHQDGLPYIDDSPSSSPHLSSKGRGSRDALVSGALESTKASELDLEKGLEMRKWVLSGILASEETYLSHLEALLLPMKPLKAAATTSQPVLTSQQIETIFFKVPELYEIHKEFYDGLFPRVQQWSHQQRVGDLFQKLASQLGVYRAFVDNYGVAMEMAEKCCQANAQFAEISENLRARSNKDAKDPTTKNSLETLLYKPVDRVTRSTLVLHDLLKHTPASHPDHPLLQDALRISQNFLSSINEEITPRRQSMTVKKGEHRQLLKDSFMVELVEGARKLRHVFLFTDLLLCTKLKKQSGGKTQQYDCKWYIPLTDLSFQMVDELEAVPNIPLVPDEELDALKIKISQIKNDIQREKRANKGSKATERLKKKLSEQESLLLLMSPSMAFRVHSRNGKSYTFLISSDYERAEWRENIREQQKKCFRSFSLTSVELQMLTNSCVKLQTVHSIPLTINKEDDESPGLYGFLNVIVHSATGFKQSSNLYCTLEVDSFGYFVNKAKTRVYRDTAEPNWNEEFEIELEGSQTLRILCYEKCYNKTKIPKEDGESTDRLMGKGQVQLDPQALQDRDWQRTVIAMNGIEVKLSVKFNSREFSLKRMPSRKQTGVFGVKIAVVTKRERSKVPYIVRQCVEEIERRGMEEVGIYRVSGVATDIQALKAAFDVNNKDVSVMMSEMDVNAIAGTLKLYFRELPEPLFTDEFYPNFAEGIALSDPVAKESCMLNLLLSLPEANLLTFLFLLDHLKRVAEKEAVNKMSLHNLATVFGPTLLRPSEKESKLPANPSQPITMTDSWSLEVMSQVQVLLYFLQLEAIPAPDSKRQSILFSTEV
Data set [3] deals with T1, Bcr/Abl fusion protein (Homo sapiens, UniProt P00519). Kind of data set: Inhibition of human BCR-ABL1 (unknown origin) expressed in mouse 32D cells. It is filed as cell-based.
T1 sequence (P00519 whole entry, the tested form may be a part): as the sequence (P00519 whole entry, looked up, the tested form may be a part) above
T1 sequence (P11274 whole entry, further chain, the tested form may be a part): as the sequence (P11274 whole entry, looked up, the tested form may be a part) above
Data set [4] addresses T1, Bcr/Abl fusion protein. The data set can be described thus: Inhibition of human BCR-ABL1 autophosphorylation expressed in mouse BA/F3 cells by ELISA. It is filed as cell-based, BaF3.
Data set [5] deals with T1, Bcr/Abl fusion protein. The data set can be described thus: Inhibition of human BCR-ABL1 expressed in mouse BA/F3 cells assessed as cell growth inhibition by ATP-depletion assay. It is filed as cell-based, BaF3.
Data set [6] has as its target Mast/stem cell growth factor receptor Kit (Homo sapiens, UniProt P10721, K642E). Kind of data set: Inhibition of KIT K642E mutant autophosphorylation (unknown origin) expressed in human GIST882 cells by ELISA. It is filed as cell-based.
A further data set relates to Rattus norvegicus. Kind of data set: AUC (0 to 48 hrs) in Sprague-Dawley rat assessed as N-[4-Methyl-3-[[4-(3-pyridinyl)-2-pyrimidinyl]amino]-phenyl]-4-(1-piperazinylmethyl)benzamide at 1 mg/kg, iv administered as bolus dose. It is filed as ADME, organism-based, Plasma. Also on record: time < 48 hr, dose 1 mg/kg, route intravenous. As to conditions: in vivo. The method, boiled down: (§1)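 Single IV bolus into femoral vein, 1 mg/kg in 0.5 mL/kg vehicle (30% NMP, 70% PEG200). Serial blood samples taken from femoral artery for up to 48 h, stored at −20 °C. Proteins precipitated with CH3CN containing internal standard, then LC/MS/MS with ESI; LLOQ 0.4 ng mL. Parameters from non-compartmental analysis.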

Data set [7] is described as follows: AUC (0 to 48 hrs) in Sprague-Dawley rat at 1 mg/kg, iv administered as bolus dose. Format: ADME, organism-based. Also on record: time < 48 hr, dose 1 mg/kg, route intravenous. As to conditions: plasma. Summed up:
as §1

Data set [8] has as its system Liver microsomes. Kind of data set: Metabolic stability in human liver microsomes assessed as compound remaining by capillary-HPLC/MS analysis. It is filed as ADME, Microsome. Summed up: (§2)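 Parent compound added from 2 mM DMSO stock to liver microsomes (20 mg protein/mL) in 100 mM phosphate buffer pH 7.4 with alamethicin and UDPGA. Pre-incubated 3 min at 37 °C, started with NADPH-regenerating system, run up to 60 min at 37 °C. Stopped with ice-cold CH3CN, centrifuged, diluted, analysed by capillary-HPLC/MS; peak areas not corrected for response factors.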

The subject of data set [9] is Liver microsomes. Kind of data set: Metabolic stability in rat liver microsomes assessed as compound remaining by capillary-HPLC/MS analysis. Format: ADME, Microsome. Summed up: as §2
(In general: Liver microsomes are vesicles of endoplasmic reticulum, rich in cytochrome P450 enzymes.)

Another data set can be described thus: in vivo. As to conditions: Sprague-Dawley, rat, plasma, iv, 1 mg/kg.

pIC50: −log10 of the molar value. Active and inactive are the calls of the source. The calls are words filed in the database; no cut-off is given here.

Sequence of Mast/stem cell growth factor receptor Kit (Homo sapiens), P10721 [K642E] (P10721 whole entry K642E, the tested form may be a part): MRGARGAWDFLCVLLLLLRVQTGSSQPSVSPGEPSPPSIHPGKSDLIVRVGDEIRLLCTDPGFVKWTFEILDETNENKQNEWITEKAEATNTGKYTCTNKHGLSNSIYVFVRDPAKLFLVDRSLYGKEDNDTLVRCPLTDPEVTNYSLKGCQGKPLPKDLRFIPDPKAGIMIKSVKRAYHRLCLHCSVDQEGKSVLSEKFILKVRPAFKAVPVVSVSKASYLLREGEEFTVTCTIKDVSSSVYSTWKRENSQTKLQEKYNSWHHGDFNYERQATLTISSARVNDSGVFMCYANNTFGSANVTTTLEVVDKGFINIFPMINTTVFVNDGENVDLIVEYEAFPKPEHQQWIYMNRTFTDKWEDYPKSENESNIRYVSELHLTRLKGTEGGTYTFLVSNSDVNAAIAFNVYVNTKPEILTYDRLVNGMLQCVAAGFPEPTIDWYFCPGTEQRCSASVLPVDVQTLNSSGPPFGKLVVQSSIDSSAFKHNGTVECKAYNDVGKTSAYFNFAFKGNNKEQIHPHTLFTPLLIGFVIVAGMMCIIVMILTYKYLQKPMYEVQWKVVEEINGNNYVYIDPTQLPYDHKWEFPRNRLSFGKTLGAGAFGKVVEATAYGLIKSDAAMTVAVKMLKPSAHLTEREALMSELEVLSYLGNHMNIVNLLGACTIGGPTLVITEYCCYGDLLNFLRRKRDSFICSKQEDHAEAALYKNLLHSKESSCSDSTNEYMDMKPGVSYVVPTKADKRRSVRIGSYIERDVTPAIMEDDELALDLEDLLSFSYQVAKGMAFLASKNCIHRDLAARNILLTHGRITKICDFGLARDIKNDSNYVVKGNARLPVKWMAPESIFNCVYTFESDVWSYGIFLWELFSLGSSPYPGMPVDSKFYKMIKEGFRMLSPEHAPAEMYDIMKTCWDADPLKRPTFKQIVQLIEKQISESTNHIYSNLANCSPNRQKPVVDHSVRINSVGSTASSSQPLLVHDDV
Sequence of Mast/stem cell growth factor receptor Kit (P10721 26-976 K642E limits assumed): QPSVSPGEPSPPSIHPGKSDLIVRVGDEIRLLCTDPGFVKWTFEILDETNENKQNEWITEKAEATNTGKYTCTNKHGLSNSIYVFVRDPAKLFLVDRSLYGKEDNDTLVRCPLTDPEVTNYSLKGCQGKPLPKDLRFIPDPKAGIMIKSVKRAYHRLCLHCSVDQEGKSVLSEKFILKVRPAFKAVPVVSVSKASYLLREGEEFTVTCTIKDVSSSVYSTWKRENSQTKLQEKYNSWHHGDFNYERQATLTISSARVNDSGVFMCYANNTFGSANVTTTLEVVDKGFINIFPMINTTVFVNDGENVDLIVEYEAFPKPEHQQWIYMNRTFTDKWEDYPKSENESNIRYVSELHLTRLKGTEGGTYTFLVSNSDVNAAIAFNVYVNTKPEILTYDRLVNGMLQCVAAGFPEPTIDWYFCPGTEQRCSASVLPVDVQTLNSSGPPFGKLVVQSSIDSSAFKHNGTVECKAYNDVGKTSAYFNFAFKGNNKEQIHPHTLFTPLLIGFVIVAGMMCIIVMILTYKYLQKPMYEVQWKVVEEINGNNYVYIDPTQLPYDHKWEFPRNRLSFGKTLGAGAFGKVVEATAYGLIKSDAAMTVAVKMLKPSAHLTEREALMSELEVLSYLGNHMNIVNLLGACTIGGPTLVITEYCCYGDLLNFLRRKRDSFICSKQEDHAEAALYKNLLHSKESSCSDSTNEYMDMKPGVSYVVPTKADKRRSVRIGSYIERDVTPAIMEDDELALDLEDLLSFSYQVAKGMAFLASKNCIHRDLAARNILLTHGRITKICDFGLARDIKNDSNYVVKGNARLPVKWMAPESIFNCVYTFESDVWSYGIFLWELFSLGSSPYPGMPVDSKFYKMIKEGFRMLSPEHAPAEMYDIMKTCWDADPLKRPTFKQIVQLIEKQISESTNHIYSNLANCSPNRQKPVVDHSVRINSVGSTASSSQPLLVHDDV

For the compound `Cc1ccc(NC(=O)c2ccc(CN3CCN(C=O)CC3)cc2)cc1Nc1nccc(-c2cccnc2)n1`, the inhibition entry in data set [1] and in data set [2] was “inactive” throughout.

In the case of `Cc1ccc(NC(=O)c2ccc(CN3CCNCC3)cc2)cc1Nc1nccc(-c2cccnc2)n1`, the pIC50 (in general, −log10 of the IC50, conventionally taken in molar units) is 6.29 against Bcr/Abl fusion protein [3], 5.65 against Bcr/Abl fusion protein [4], 5.81 on Bcr/Abl fusion protein [5] and 6.47 in [6].

For `Cc1ccc(NC(=O)c2ccc(CN3CCN(C)CC3)cc2)cc1Nc1nccc(-c2cccnc2)n1` [IMATINIB], the AUC (commonly concentration integrated over time) with Rattus norvegicus was determined as 33.9 nM·h; in the data set “in vivo”, 1970 nM·h. In addition, the AUC(0-t) (in general, exposure summed from dosing to a finite time, without extrapolation to infinity) at 48 h in data set [7] was found to be 1420 nM·h. Moreover, the results for the Stability in the data set on Liver microsomes [8] and with Liver microsomes [9] were 67.3% and 77.2%, respectively.

On to `Cc1ccc(NC(=O)c2ccc(CN3CCN(C)C(=O)C3)cc2)cc1Nc1nccc(-c2cccnc2)n1`, for which the inhibition entry in data set [1] and in [2] was “inactive” each time.

For the compound `CC(=O)N1CCN(Cc2ccc(C(=O)Nc3ccc(C)c(Nc4nccc(-c5cccnc5)n4)c3)cc2)CC1`, the inhibition entry in [1] and in data set [2] was “inactive” in each case.

In the case of `[2H]C([2H])([2H])N1CCN(Cc2ccc(C(=O)Nc3ccc(C)c(Nc4nccc(-c5cccnc5)n4)c3)cc2)CC1`, the AUC is 11 nM·h with Rattus norvegicus and 1850 nM·h in “in vivo”. The AUC(0-t) at 48 h in data set [7] was 1150 nM·h. Also, the Stability is reported as 81.9% with Liver microsomes [8] and 80.9% in the data set on Liver microsomes [9].

The values above are taken from ChEMBL document CHEMBL2384911 (Bioorg Med Chem, 2013).
